Results filed as inconclusive are left out.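 The calls were made as follows, unless noted: active = growth inhibition above 25% in both replicates, a cutoff set 3 SD above the mean; inconclusive = above 25% in only one replicate; inactive = the rest.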
Key:
[1] = OD615 S. cerevisiae growth inhibition, permissive medium, pilot counter-assay, permissive growth control for S. cerevisiae lifespan shortening project (AID 705); conditions: OD615, 24 h, at 10 µM, stronger effect = higher value
Summary of the method: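 System: S. cerevisiae with engineered DeaD lifespan system / Measured by: absorbance (optical density) at 615 nm / Read-out: reduction in yeast growth (OD615) / Times: 4 h cell pre-growth, 24 h exposure at 30 °C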

[2] = Restrictive medium S. cerevisiae growth inhibition, OD615, pilot screen of yeast lifespan reduction project, restrictive growth control (AID 706;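 active = growth inhibition above a set limit, 3 SD over mean compound inhibition, in both replicates, cut at about 43% in these data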;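 also: modified DeaD lifespan yeast strain shifted to restrictive glucose medium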); conditions: OD615, 48 h, at 10 µM, stronger effect = higher value
Summary of the method: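 System: Engineered S. cerevisiae DeaD strain | Buffer or medium: Glucose-based CSMM-D restrictive medium | Schedule: 4 h pre-incubation, 48 h exposure at 30 °C | Technique: Optical density at 615 nm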

[3] = viability gain of MRP-1-high H69AR cells under doxorubicin, pilot screen, MRP-1 activator project, CellTiter-Glo, duplicate (AID 807;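 active = viability increase at or above a cutoff of the median across tested compounds plus 3 SD, cut at about 8.5% in these data, passing the limit was not always enough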;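 also: compound pretreatment 18-22 h then 72 h combined with doxorubicin; 0% = doxorubicin alone and 100% = vehicle without doxorubicin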); conditions: H69AR viability with doxorubicin, CellTiter-Glo luminescence; at 10 µM; stronger effect = higher value
[4] = growth suppression of beta-catenin knockout HCT116, pilot screen, human colon tumor cells (AID 823;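 active = cell viability at or below a set limit in both duplicate runs, the limit being the all-compound median minus 4 SD, cut at about 23% in these data, passing the limit was not always enough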;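 also: 0% = wells killed by 20 µM Hyamine and 100% = untreated DMSO cell wells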); conditions: CellTiter-Glo, 60 h, at 10 µM, stronger effect = lower value
[5] = growth suppression of PTEN-deleted HCT116, pilot screen, cell-based, HCT116 clonal line, CellTiter-Glo (AID 824;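 active = viability at or below 27.92% in each of two runs, the all-compound median minus 4 SD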;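 also: 0% = 20 µM Hyamine control and 100% = vehicle cell control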); conditions: 60 h, at 10 µM, stronger effect = lower value
[6] = inhibitors of the yeast RAM network, pilot screen, dse1pr::URA3 reporter, 5-FOA selection (AID 869;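 active = inhibition over a set limit, the all-compound mean plus 3 SD, in both replicate runs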;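 also: 0% = DMSO wells with no growth and 100% = 10 µM 1-NA-PP1 with full growth; RAM network block rescues cells from 5-FOA so hits raise OD615 growth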); conditions: S. cerevisiae dse1pr::URA3 5-FOA growth, OD615, 2 d; at 10 µM; stronger effect = higher value; strain carries analog-sensitive mutant Cbk1 kinase
[7] = RAM signaling pathway blockade in yeast – S. cerevisiae, Pdr1DBD-CYC8 efflux-inhibited sensitized strain, primary screen (AID 1298;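 active = RAM network inhibition above 8.4% in each of two replicates, 3 SD over the compound average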;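 also: 0% = DMSO untreated cells without growth and 100% = 10 µM 1-NA-PP1 full growth; higher means more yeast growth rescued from 5-FOA killing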); conditions: S. cerevisiae cbk1-as DSE1-URA3 strain, 5-FOA growth OD615, 2 d; at 50 µM; stronger effect = higher value

CC1(C)CC(=O)N(CC(=O)O)c2ccccc2S1(=O)=O
inactive: growth inhibition [1] -4.39% | growth inhibition [2] 4.7% | viability increase [3] -0.77% | viability [4] 99.8% | viability [5] 96.3% | inhibition [6] 1.42% | RAM network inhibition [7] 4.48%

O=S(=O)(NCc1ccc2c(c1)OCO2)c1cnc[nH]1
inactive: growth inhibition [1] -5.07% | growth inhibition [2] 0.305% | viability increase [3] 1.17% | viability [4] 107% | viability [5] 106% | inhibition [6] 0.885% | RAM network inhibition [7] 0.72%

Cc1ccc(-c2nc(NC(=O)CSc3nnc(C)s3)ns2)cc1
inactive: growth inhibition [1] -5.46% | growth inhibition [2] 2.65% | viability increase [3] -0.8% | viability [4] 123% | viability [5] 102% | inhibition [6] 0.34% | RAM network inhibition [7] 2.66%

CC1CCc2nn(CC(=O)NCCCN3CCCCC3)cc2C1 (stereo not drawn)
inactive: growth inhibition [1] -15.9% | growth inhibition [2] -10.3% | viability increase [3] -2.34% | viability [4] 105% | viability [5] 96.7% | inhibition [6] 1.18% | RAM network inhibition [7] 3.77%

c1ccc2c(c1)nc1n2CCN1CCNC1CCCCC1
inactive: growth inhibition [1] -11.4% | growth inhibition [2] -11.7% | viability increase [3] -1.96% | viability [4] 94.2% | viability [5] 98.6% | inhibition [6] 0.065% | RAM network inhibition [7] 1.2%

Cn1c(NC(=O)c2ccc(F)c(F)c2)cc(=O)n(C)c1=O
inactive: growth inhibition [1] -2.93% | growth inhibition [2] -3.23% | viability increase [3] -1.64% | viability [4] 95.7% | viability [5] 93.4% | inhibition [6] 0.925% | RAM network inhibition [7] 0.81%

COc1ccccc1N1CCN(C(=O)c2ccc(Br)s2)CC1
inactive: growth inhibition [1] -10.4% | growth inhibition [2] -6.29% | viability increase [3] -1.58% | viability [4] 87% | viability [5] 91.1% | inhibition [6] 1.69% | RAM network inhibition [7] 6.83%

CCOC(=O)C(C)Sc1nnc(Cn2c(=O)sc3ccccc32)n1-c1ccccc1 (stereo not drawn)
inactive: growth inhibition [1] 2.42% | growth inhibition [2] -4.57% | viability increase [3] -0.22% | viability [4] 95.6% | viability [5] 92.6% | inhibition [6] 1.81% | RAM network inhibition [7] 0.1%

CC(C)OC(=O)CSc1nnc(-c2ccncc2)n1N
inactive: growth inhibition [1] -8.12% | growth inhibition [2] -10.2% | viability increase [3] -2.11% | viability [4] 97.5% | viability [5] 97.1% | inhibition [6] 1.8% | RAM network inhibition [7] 3.83%

Cc1noc(C)c1S(=O)(=O)N(CC(=O)Nc1ccc2c(c1)OCCO2)c1ccc(C(C)C)cc1
inactive: growth inhibition [1] -19.3% | growth inhibition [2] -5.11% | viability increase [3] -5.12% | viability [4] 56.8% | viability [5] 48.7% | inhibition [6] 1.71% | RAM network inhibition [7] 1.99%

COC(=O)C1=C(C)OC(N)=C(C#N)C1c1ccccc1F (stereo not drawn)
inactive: growth inhibition [1] -9.68% | growth inhibition [2] -3.74% | viability increase [3] -3.38% | viability [4] 94.9% | viability [5] 98.1% | inhibition [6] -0.37% | RAM network inhibition [7] -0.76%

CCN1CCN(c2ncnc3c2sc(=S)n3-c2ccccc2)CC1
inactive: growth inhibition [1] 8.5% | growth inhibition [2] 11.5% | viability increase [3] -3.4% | viability [4] 85.4% | viability [5] 84.9% | inhibition [6] 1.73% | RAM network inhibition [7] -0.06%

Cc1nnc(SCC(=O)NC(C)c2ccccc2)[nH]c1=O (stereo not drawn)
inactive: growth inhibition [1] -10.9% | growth inhibition [2] -9.25% | viability increase [3] -1.16% | viability [4] 101% | viability [5] 99.3% | inhibition [6] 4.54% | RAM network inhibition [7] 5.85%

O=C(CSc1nc(-c2ccco2)cc(C(F)(F)F)n1)N1CCN(Cc2ccccc2)CC1
inactive: growth inhibition [1] -6.8% | growth inhibition [2] -13.4% | viability increase [3] -4.54% | viability [4] 86.8% | viability [5] 82.8% | inhibition [6] -0.555% | RAM network inhibition [7] 6.26%

CCOC(=O)C1CCCCN1C(=O)CCc1c(C)nc2cc(-c3ccccc3)nn2c1C (stereo not drawn)
inactive: growth inhibition [1] 4.13% | growth inhibition [2] -4.46% | viability increase [3] 1.11% | viability [4] 52.9% | viability [5] 78% | inhibition [6] 1.38% | RAM network inhibition [7] -2.1%

CCn1cc(S(=O)(=O)CC(=O)Nc2cc(C)ccc2C)c2ccccc21
inactive: growth inhibition [1] -10.1% | growth inhibition [2] -1.18% | viability increase [3] -0.93% | viability [4] 105% | viability [5] 82.5% | inhibition [6] 2.07% | RAM network inhibition [7] 3.99%

Cc1csc2nc(CNC(=O)C3CCCCC3)cn12
inactive: growth inhibition [1] -16.4% | growth inhibition [2] -13.2% | viability increase [3] -3.04% | viability [4] 105% | viability [5] 97.2% | inhibition [6] 0.93% | RAM network inhibition [7] 0.53%

Cc1cc(C)n2nc(SCC#N)nc2n1
inactive: growth inhibition [1] -7.25% | growth inhibition [2] -4.04% | viability increase [3] -2.41% | viability [4] 95.4% | viability [5] 95.4% | inhibition [6] 0.2% | RAM network inhibition [7] 4.36%

CC(=O)Nc1sc(N)nc1-c1ccccc1
inactive: growth inhibition [1] -7.75% | growth inhibition [2] 16.2% | viability increase [3] 0.94% | viability [4] 88.7% | viability [5] 99.5% | inhibition [6] 0.055% | RAM network inhibition [7] 3.89%

O=C(Cn1cc2c(n1)CCCC2)NCc1cccnc1
inactive: growth inhibition [1] -1.72% | growth inhibition [2] -0.58% | viability increase [3] -0.86% | viability [4] 102% | viability [5] 101% | inhibition [6] 3.13% | RAM network inhibition [7] 3.68%

CC1CCCCN1S(=O)(=O)c1coc(C(N)=O)c1 (stereo not drawn)
inactive: growth inhibition [1] -12.1% | growth inhibition [2] -13.6% | viability increase [3] -2.18% | viability [4] 105% | viability [5] 96.8% | inhibition [6] 3% | RAM network inhibition [7] 0.05%

O=C(COC(=O)c1ccc(S(=O)(=O)NCc2ccco2)cc1)Nc1ccccc1OC(F)F
inactive: growth inhibition [1] -8.88% | growth inhibition [2] -12.5% | viability increase [3] -2.64% | viability [4] 93.5% | viability [5] 93.7% | inhibition [6] 1.43% | RAM network inhibition [7] 7.18%

CCOC(=O)N1CCN(CC(=O)Nc2cc3c(cc2C(C)=O)OCO3)CC1
inactive: growth inhibition [1] 2.37% | growth inhibition [2] 13% | viability increase [3] -3.17% | viability [4] 94.2% | viability [5] 98.9% | inhibition [6] 0.555% | RAM network inhibition [7] 2.4%

CCOC(=O)C1C(=O)CC(C)(O)C(C(=O)OCC)C1c1cccs1 (stereo not drawn)
inactive: growth inhibition [1] -3.39% | growth inhibition [2] -20.4% | viability increase [3] -2.92% | viability [4] 90% | viability [5] 89.2% | inhibition [6] 2.07% | RAM network inhibition [7] 4.69%

From PubChem BioAssay
